# Legend:
# [1] = folding enthalpy; higher = less favourable; fluorescence melt of hairpins on a sequencing array, two-state fit; conditions: sodium 0.088 M
# In short: (§1)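 With Cy3 and quencher oligos annealed, library hairpins on a sequenced MiSeq flow cell were imaged for Cy3 fluorescence in 50 mM Na-HEPES pH 8.0, 25 mM NaCl, in 2.5 °C steps up to 60 °C. Melting temperature and folding enthalpy were derived from bootstrapped two-state fits of signals normalised to pre-quench Cy3 and to control constructs. Four replicates were combined by inverse variance, with fitted temperatures raised by 9.35 °C to match UV melts.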
# [2] = melting temperature; fluorescence melt of hairpins on a sequencing array, two-state fit, raised by 9.35 °C to match UV melts; conditions: sodium 0.088 M
# In short: as §1
sequence,measurement,setting,value
GGGCTCGAAAGAGACCC ((((((....))).))),folding enthalpy,[1],-20.9 kcal/mol
same,Tm,[2],66.8 °C
GGGCTCGAAAGAGCACCC ((((((....)))..))),folding enthalpy,[1],-12.2 kcal/mol
same,Tm,[2],58.1 °C
GGGCTCGGAAACGGGTCC ((.(.((....)).).)),folding enthalpy,[1],-34.5 kcal/mol
same,Tm,[2],48.6 °C
GGGCTGGGAAACCGGCCC ((((.((....)).)))),folding enthalpy,[1],-29.2 kcal/mol
same,Tm,[2],67.2 °C
GGGCTGGGAAACCGGCTC (.((.((....)).)).),folding enthalpy,[1],-19.7 kcal/mol
same,Tm,[2],49.1 °C
GGGCTTCCGAAAGGACCC (((..(((....)))))),folding enthalpy,[1],-23.4 kcal/mol
same,Tm,[2],39.9 °C
GGGCTTCGAAAGAATCCC (((.(((....))).))),folding enthalpy,[1],-33 kcal/mol
same,Tm,[2],46.4 °C
GGGCTTGCGAAAGCACCC (((..(((....)))))),folding enthalpy,[1],-15.8 kcal/mol
same,Tm,[2],45.6 °C
GGGCTTGGAAACAAGTCC ((.((((....)))).)),folding enthalpy,[1],-50.9 kcal/mol
same,Tm,[2],54.6 °C
GGGCTTGGAAACGAGTCC ((.((.(....).)).)),folding enthalpy,[1],-32.8 kcal/mol
same,Tm,[2],43.9 °C
GGGGAAGGAAACTCCCCC ((((.((....)).)))),folding enthalpy,[1],-24.8 kcal/mol
same,Tm,[2],46.9 °C
GGGGACCGAAAGGTTCCC (((.(((....))).))),folding enthalpy,[1],-43.5 kcal/mol
same,Tm,[2],66.3 °C
GGGGACGAAAGTCAGCCC ((((((....)))..))),folding enthalpy,[1],-15.4 kcal/mol
same,Tm,[2],49.5 °C
GGGGACGAAAGTCGTCCC ((((((....)))..))),folding enthalpy,[1],-20.8 kcal/mol
same,Tm,[2],61.3 °C
GGGGACGAAAGTCTCCC ((((((....))).))),folding enthalpy,[1],-23.9 kcal/mol
same,Tm,[2],60 °C
GGGGACGAAAGTCTCCCC ((((((....)))..))),folding enthalpy,[1],-14.3 kcal/mol
same,Tm,[2],58.2 °C
GGGGACGGAAACATCCCC (((((.(....).))))),folding enthalpy,[1],-32.8 kcal/mol
same,Tm,[2],47 °C
GGGGACGGAAACGCCCCC ((((.((....)).)))),folding enthalpy,[1],-26.1 kcal/mol
same,Tm,[2],57.9 °C
GGGGAGGCGAAAGCCCCC (((..(((....)))))),folding enthalpy,[1],-14.2 kcal/mol
same,Tm,[2],64.5 °C
GGGGAGGGAAACCTCCTC (.(((((....))))).),folding enthalpy,[1],-15.6 kcal/mol
same,Tm,[2],53.4 °C
GGGGATCGAAAGATACCC (((.(((....))).))),folding enthalpy,[1],-43.2 kcal/mol
same,Tm,[2],62.3 °C
GGGGATGGAAACGTTCCC (((.(.(....).).))),folding enthalpy,[1],-30 kcal/mol
same,Tm,[2],39 °C
GGGGCAGGAAACCACCCC ((((..(....)..)))),folding enthalpy,[1],-28.6 kcal/mol
same,Tm,[2],36.6 °C
GGGGCAGGAAACTACCCC ((((.((....)).)))),folding enthalpy,[1],-29.4 kcal/mol
same,Tm,[2],49 °C
GGGGCAGGAAACTGCCTC (.(((((....))))).),folding enthalpy,[1],-13.1 kcal/mol
same,Tm,[2],59.6 °C
GGGGCAGGAAACTGCTCC ((.((((....)))).)),folding enthalpy,[1],-36.6 kcal/mol
same,Tm,[2],60.2 °C
GGGGCCACGAAAGTGCCC (((..(((....)))))),folding enthalpy,[1],-26.2 kcal/mol
same,Tm,[2],60 °C
GGGGCCGAAAGGCATCCC ((((((....)))..))),folding enthalpy,[1],-13.9 kcal/mol
same,Tm,[2],54.9 °C
GGGGCCGAAAGGCTGCCC ((((((....)))..))),folding enthalpy,[1],-14.2 kcal/mol
same,Tm,[2],46.4 °C
GGGGCTGGAAACGGTCCC (((.(.(....).).))),folding enthalpy,[1],-33 kcal/mol
same,Tm,[2],49.6 °C
GGGGGAGGAAACCCCCCC (((((.(....).))))),folding enthalpy,[1],-20.1 kcal/mol
same,Tm,[2],55.1 °C
GGGGGCGAAAGCCAGCCC ((((((....)))..))),folding enthalpy,[1],-14.1 kcal/mol
same,Tm,[2],51.8 °C
GGGGGCGAAAGCCATCCC ((((((....)))..))),folding enthalpy,[1],-13.5 kcal/mol
same,Tm,[2],51.5 °C
GGGGGCGGAAACGTCCCC ((((.((....)).)))),folding enthalpy,[1],-22.5 kcal/mol
same,Tm,[2],67.4 °C
GGGGGTGGAAACACCTCC ((.((((....)))).)),folding enthalpy,[1],-29.1 kcal/mol
same,Tm,[2],54.9 °C
GGGGTACGAAAGTATCCC (((.(((....))).))),folding enthalpy,[1],-33.5 kcal/mol
same,Tm,[2],58 °C
GGGGTAGGAAACTGCTCC ((.(.((....)).).)),folding enthalpy,[1],-29.9 kcal/mol
same,Tm,[2],35.9 °C
GGGGTCGAAAGACACCC ((((((....))).))),folding enthalpy,[1],-18.2 kcal/mol
same,Tm,[2],63.1 °C
GGGGTCGAAAGACTCCC ((((((....))).))),folding enthalpy,[1],-30.9 kcal/mol
same,Tm,[2],57 °C
GGGGTCGGAAACGACCTC (.(((((....))))).),folding enthalpy,[1],-14.1 kcal/mol
same,Tm,[2],61.4 °C
GGGGTGACGAAAGTCCCC (((..(((....)))))),folding enthalpy,[1],-31.8 kcal/mol
same,Tm,[2],56 °C
GGGGTGGGAAACCGCCCC ((((.((....)).)))),folding enthalpy,[1],-38.1 kcal/mol
same,Tm,[2],65.9 °C
GGGGTTACGAAAGTACCC (((..(((....)))))),folding enthalpy,[1],-22.8 kcal/mol
same,Tm,[2],51.4 °C
GGGTAAGGAAACCTACCC (((((.(....).))))),folding enthalpy,[1],-30.6 kcal/mol
same,Tm,[2],42.9 °C
GGGTACACGAAAGTGCCC (((..(((....)))))),folding enthalpy,[1],-21.2 kcal/mol
same,Tm,[2],48 °C
GGGTACGAAAGTAAACCC ((((((....)))..))),folding enthalpy,[1],-28.4 kcal/mol
same,Tm,[2],47.3 °C
GGGTACGAAAGTACGCCC ((((((....)))..))),folding enthalpy,[1],-13.3 kcal/mol
same,Tm,[2],46.1 °C
GGGTACGAAAGTAGCCC ((((((....))).))),folding enthalpy,[1],-26.3 kcal/mol
same,Tm,[2],56.2 °C
GGGTACGAAAGTAGGCCC ((((((....)))..))),folding enthalpy,[1],-20.1 kcal/mol
same,Tm,[2],38.6 °C
GGGTACGAAAGTATCCC ((((((....))).))),folding enthalpy,[1],-37.3 kcal/mol
same,Tm,[2],51.8 °C
GGGTACGCGAAAGCGCCC (((..(((....)))))),folding enthalpy,[1],-16.3 kcal/mol
same,Tm,[2],47.2 °C
GGGTACGGAAACGTGCCC (((.(((....))).))),folding enthalpy,[1],-53.5 kcal/mol
same,Tm,[2],60.1 °C
GGGTACGGAAACGTGTCC ((..(((....)))..)),folding enthalpy,[1],-24.8 kcal/mol
same,Tm,[2],40.6 °C
GGGTAGCGAAAGCTCCCC (((.(((....))).))),folding enthalpy,[1],-28 kcal/mol
same,Tm,[2],55.1 °C
GGGTAGGAAACTACCC ((((((....)))))),folding enthalpy,[1],-29.6 kcal/mol
same,Tm,[2],58.8 °C
GGGTATACGAAAGTACCC (((..(((....)))))),folding enthalpy,[1],-24.4 kcal/mol
same,Tm,[2],45.6 °C
GGGTATCGAAAGATTCCC (((.(((....))).))),folding enthalpy,[1],-30.6 kcal/mol
same,Tm,[2],48.8 °C
GGGTATTCGAAAGAACCC (((..(((....)))))),folding enthalpy,[1],-22 kcal/mol
same,Tm,[2],34.5 °C
GGGTCAGGAAACTGATCC ((.((((....)))).)),folding enthalpy,[1],-38.9 kcal/mol
same,Tm,[2],51.9 °C
GGGTCAGGAAACTGGCCC (((.(((....))).))),folding enthalpy,[1],-41.8 kcal/mol
same,Tm,[2],60.4 °C
GGGTCAGGAAACTGGCTC (.(.(((....))).).),folding enthalpy,[1],-24.5 kcal/mol
same,Tm,[2],39.8 °C
GGGTCCCGAAAGGGCCCC (((.(((....))).))),folding enthalpy,[1],-17.9 kcal/mol
same,Tm,[2],67.2 °C
GGGTCCGAAAGGAGACCC ((((((....)))..))),folding enthalpy,[1],-22 kcal/mol
same,Tm,[2],53.1 °C
GGGTCCGAAAGGATACCC ((((((....)))..))),folding enthalpy,[1],-20.1 kcal/mol
same,Tm,[2],50 °C
GGGTCCGAAAGGATTCCC ((((((....)))..))),folding enthalpy,[1],-22.2 kcal/mol
same,Tm,[2],44.1 °C
GGGTCCGGAAACGGACTC (.(((((....))))).),folding enthalpy,[1],-15.2 kcal/mol
same,Tm,[2],61.3 °C
GGGTCCGGAAACGGATCC ((.((((....)))).)),folding enthalpy,[1],-38.1 kcal/mol
same,Tm,[2],59.1 °C
GGGTCGCGAAAGCGCCCC (((.(((....))).))),folding enthalpy,[1],-18.6 kcal/mol
same,Tm,[2],66.8 °C
GGGTCGGGAAACTGGCCC (((.(.(....).).))),folding enthalpy,[1],-35.8 kcal/mol
same,Tm,[2],50.6 °C
GGGTCTCCGAAAGGACCC (((..(((....)))))),folding enthalpy,[1],-26.5 kcal/mol
same,Tm,[2],51.4 °C
GGGTCTGGAAACAGACCC (((((((....))))))),folding enthalpy,[1],-36.1 kcal/mol
same,Tm,[2],68.8 °C
GGGTCTGGAAACAGGCCC (((.(((....))).))),folding enthalpy,[1],-46.8 kcal/mol
same,Tm,[2],59.8 °C
GGGTGACGAAAGTCCCC (((.(((....)))))),folding enthalpy,[1],-34.9 kcal/mol
same,Tm,[2],58.4 °C
GGGTGAGGAAACTCACCC (((((((....))))))),folding enthalpy,[1],-33.8 kcal/mol
same,Tm,[2],68.6 °C
GGGTGAGGAAACTCATCC ((.((((....)))).)),folding enthalpy,[1],-43.1 kcal/mol
same,Tm,[2],49.2 °C
GGGTGAGGAAACTCGTCC ((..(((....)))..)),folding enthalpy,[1],-28.5 kcal/mol
same,Tm,[2],34.3 °C
GGGTGATCGAAAGATCCC (((..(((....)))))),folding enthalpy,[1],-19 kcal/mol
same,Tm,[2],50.2 °C
GGGTGCCCGAAAGGGCCC (((..(((....)))))),folding enthalpy,[1],-11.6 kcal/mol
same,Tm,[2],55.5 °C
GGGTGCGAAAGCAATCCC ((((((....)))..))),folding enthalpy,[1],-21.8 kcal/mol
same,Tm,[2],50.6 °C
GGGTGCGAAAGCATCCC ((((((....))).))),folding enthalpy,[1],-18.5 kcal/mol
same,Tm,[2],65.2 °C
GGGTGCGAAAGCATTCCC ((((((....)))..))),folding enthalpy,[1],-17.4 kcal/mol
same,Tm,[2],46.9 °C
GGGTGGCCGAAAGGCCCC (((..(((....)))))),folding enthalpy,[1],-11.8 kcal/mol
same,Tm,[2],54.2 °C
GGGTGGCGAAAGCCCCC (((.(((....)))))),folding enthalpy,[1],-17.3 kcal/mol
same,Tm,[2],66.9 °C
GGGTGGCGAAAGCCTCCC (((.(((....))).))),folding enthalpy,[1],-28 kcal/mol
same,Tm,[2],66.2 °C
GGGTGGGAAACCACCC ((((((....)))))),folding enthalpy,[1],-29.6 kcal/mol
same,Tm,[2],68.2 °C
GGGTGTACGAAAGTACCC (((..(((....)))))),folding enthalpy,[1],-23.1 kcal/mol
same,Tm,[2],53.3 °C
GGGTGTGGAAACGCATCC ((.((.(....).)).)),folding enthalpy,[1],-26.3 kcal/mol
same,Tm,[2],41.3 °C
GGGTGTGGAAACGTACCC ((((..(....)..)))),folding enthalpy,[1],-28.7 kcal/mol
same,Tm,[2],45.5 °C
GGGTTACGAAAGTACCC (((.(((....)))))),folding enthalpy,[1],-31.5 kcal/mol
same,Tm,[2],54.3 °C
GGGTTACGAAAGTATCCC (((.(((....))).))),folding enthalpy,[1],-43.4 kcal/mol
same,Tm,[2],51.4 °C
GGGTTAGGAAACTGACCC ((((.((....)).)))),folding enthalpy,[1],-34.6 kcal/mol
same,Tm,[2],50 °C
